Experimental data as given in ChEMBL document CHEMBL3272147, “Nonapeptide ethylamide inhibitors of the luteinizing hormone-releasing hormone (LH-RH) having a D-alanyl residue in position 6 and variations at positions 2 and 3” (1977).
Activity calls are given as the source filed them. No cut-off for these calls is given here.

How the values were obtained:
[1] = target: T1, Gonadotropin-releasing hormone receptor (Rattus norvegicus) (UniProt P30969); assay: Agonist activity at LH-RH receptor in Sprague-Dawley rat pituitary gland assessed as change in follicle-stimulating hormone release in medium at 100 ug/ml incubated for 4 hrs measured every hour for 4 hrs by RIA relative to vehicle-treated control
T1 sequence (whole entry): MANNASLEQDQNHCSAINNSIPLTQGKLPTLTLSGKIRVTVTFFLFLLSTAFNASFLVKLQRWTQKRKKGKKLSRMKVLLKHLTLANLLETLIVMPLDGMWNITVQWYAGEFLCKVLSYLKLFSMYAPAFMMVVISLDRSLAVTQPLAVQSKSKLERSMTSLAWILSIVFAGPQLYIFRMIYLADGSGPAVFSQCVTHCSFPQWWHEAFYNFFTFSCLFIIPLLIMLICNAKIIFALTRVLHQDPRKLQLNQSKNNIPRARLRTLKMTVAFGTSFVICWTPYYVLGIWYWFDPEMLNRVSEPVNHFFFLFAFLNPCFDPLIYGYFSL
Summary of the method: (§1)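 Pituitaries from 20-day-old female Sprague-Dawley rats, two per 1 mL lactated Ringer's, incubated 6 h total at 37 °C with shaking. Medium removed hourly for LH and FSH RIA and replaced with fresh medium. Analogue alone added at I3–I6. Values expressed as ng of standards LH-LER-1240-2 (0.60 NIH-LH-S1 unit/mg) and FSH 2.1 × NIH-FSH-S1 units/mg; change versus control with SEM and p.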

[2] = target: T1, Gonadotropin-releasing hormone receptor (Rattus norvegicus); assay: Agonist activity at LH-RH receptor in Sprague-Dawley rat pituitary gland assessed as change in luteinizing hormone release in medium at 100 ug/ml incubated for 4 hrs measured every hour for 4 hrs by RIA relative to vehicle-treated control; summary of the method: as §1
[3] = target: T1, Gonadotropin-releasing hormone receptor (Rattus norvegicus); assay: (§2) Antagonist activity at LH-RH receptor in Sprague-Dawley rat pituitary gland assessed as change in 0.3 ng/mL LH-RH-induced follicle-stimulating hormone release in medium at 100 ug/ml preincubated for 2 hrs followed by LH-RH addition at 5th and 6th hr 5 mins post drug addition and measured every hour for 4 hrs by RIA relative to vehicle-treated control
Summary of the method: (§3)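 Two pituitaries from 20-day-old female Sprague-Dawley rats per 1 mL lactated Ringer's, incubated 6 h at 37 °C with shaking, medium collected and replaced hourly for LH/FSH RIA. Analogue added at I3, I4, I5 and I6; LH-RH added 5 min after the peptide at I5 and I6. Results given as Δ ng/mL against LH-LER-1240-2 and NIH-FSH-S1-based standards, with SEM and p.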

[4] = target: T1, Gonadotropin-releasing hormone receptor (Rattus norvegicus); assay: as §2, with “luteinizing” for “follicle-stimulating”; summary of the method: as §3
[5] = target: T1, Gonadotropin-releasing hormone receptor (Rattus norvegicus); assay: as §2, with “1” for “100”; summary of the method: as §3
[6] = target: T1, Gonadotropin-releasing hormone receptor (Rattus norvegicus); assay: as §2, with “luteinizing” for “follicle-stimulating”, “10” for “100”; summary of the method: as §3
[7] = target: T1, Gonadotropin-releasing hormone receptor (Rattus norvegicus); assay: as §2, with “luteinizing” for “follicle-stimulating”, “0.1” for “100”; summary of the method: as §3
[8] = target: T1, Gonadotropin-releasing hormone receptor (Rattus norvegicus); assay: as §2, with “0.1” for “100”; summary of the method: as §3
[9] = target: T1, Gonadotropin-releasing hormone receptor (Rattus norvegicus); assay: as §2, with “luteinizing” for “follicle-stimulating”, “1” for “100”; summary of the method: as §3
[10] = target: T1, Gonadotropin-releasing hormone receptor (Rattus norvegicus); assay: as §2, with “10” for “100”; summary of the method: as §3
[11] = target: T1, Gonadotropin-releasing hormone receptor (Rattus norvegicus); assay: Agonist activity at LH-RH receptor in Sprague-Dawley rat pituitary gland assessed as change in follicle-stimulating hormone release in medium at 10 ug/ml incubated for 4 hrs measured every hour for 4 hrs by RIA relative to vehicle-treated control; summary of the method: as §1
[12] = target: T1, Gonadotropin-releasing hormone receptor (Rattus norvegicus); assay: Agonist activity at LH-RH receptor in Sprague-Dawley rat pituitary gland assessed as change in luteinizing hormone release in medium at 10 ug/ml incubated for 4 hrs measured every hour for 4 hrs by RIA relative to vehicle-treated control; summary of the method: as §1
[13] = test system: Rattus norvegicus; assay: Inhibition of ovulation in 4 day cycling rat at 1.5 mg, sc administered through corn oil between 12 to 12:30 pm on proestrous stage; type: functional, organism-based
Summary of the method: (§4)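 Antiovulation test in 4-day cycling rats. A single sc injection of analogue in corn oil was given between 12 and 12:30 p.m. on proestrus. Controls received 0.3 mL of vehicle. Ova shed were counted on estrus.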

[14] = target: T1, Gonadotropin-releasing hormone receptor (Rattus norvegicus); assay: as §2, with “0.6” for “0.3”, “1” for “100”; summary of the method: as §3
[15] = target: T1, Gonadotropin-releasing hormone receptor (Rattus norvegicus); assay: as §2, with “0.6” for “0.3”, “10” for “100”; summary of the method: as §3
[16] = target: T1, Gonadotropin-releasing hormone receptor (Rattus norvegicus); assay: as §2, with “0.6” for “0.3”, “0.1” for “100”; summary of the method: as §3
[17] = target: T1, Gonadotropin-releasing hormone receptor (Rattus norvegicus); assay: as §2, with “0.6” for “0.3”, “luteinizing” for “follicle-stimulating”, “1” for “100”; summary of the method: as §3
[18] = test system: Rattus norvegicus; assay: Inhibition of ovulation in 4 day cycling rat at 750 ug, sc administered through corn oil between 12 to 12:30 pm on proestrous stage; type: functional; summary of the method: as §4
[19] = target: T1, Gonadotropin-releasing hormone receptor (Rattus norvegicus); assay: as §2, with “0.6” for “0.3”, “luteinizing” for “follicle-stimulating”, “10” for “100”; summary of the method: as §3
[20] = target: T1, Gonadotropin-releasing hormone receptor (Rattus norvegicus); assay: as §2, with “0.6” for “0.3”, “luteinizing” for “follicle-stimulating”, “0.1” for “100”; summary of the method: as §3

Row | SMILES | Activity [1] [ng/mL] | Activity [2] [ng/mL] | Activity [3] [ng/mL] | Activity [4] [ng/mL] | Activity [5] [ng/mL] | Activity [6] [ng/mL] | Activity [7] [ng/mL] | Activity [8] [ng/mL] | Activity [9] [ng/mL] | Activity [10] [ng/mL] | Activity [11] [ng/mL] | Activity [12] [ng/mL] | inhibition [13] | Activity [14] [ng/mL] | Activity [15] [ng/mL] | Activity [16] [ng/mL] | Activity [17] [ng/mL] | inhibition [18] | Activity [19] [ng/mL] | Activity [20] [ng/mL]
1 | CCNC(=O)[C@@H]1CCCN1C(=O)[C@H](CCCNC(=N)N)NC(=O)[C@H](CC(C)C)NC(=O)[C@@H](C)NC(=O)[C@H](Cc1ccc(O)cc1)NC(=O)[C@H](CO)NC(=O)CNC(=O)[C@H](CC(C)C)NC(=O)[C@@H]1CCC(=O)N1 | -782 | -6 | 3310 | 169 | – | – | – | – | – | – | – | – | – | – | – | – | – | – | – | –
2 | CCNC(=O)[C@@H]1CCCN1C(=O)[C@H](CCCNC(=N)N)NC(=O)[C@H](CC(C)C)NC(=O)[C@@H](C)NC(=O)[C@H](Cc1ccc(O)cc1)NC(=O)[C@H](CO)NC(=O)[C@H](CC(C)C)NC(=O)[C@H](CC(C)C)NC(=O)[C@@H]1CCC(=O)N1 | 712 | 73 | – | – | 3980 | 45 | 166 | 5110 | 60 | 1460 | – | – | – | – | – | – | – | – | – | –
3 | CCCC[C@H](NC(=O)[C@H](CC(C)C)NC(=O)[C@@H]1CCC(=O)N1)C(=O)N[C@@H](CO)C(=O)N[C@@H](Cc1ccc(O)cc1)C(=O)N[C@H](C)C(=O)N[C@@H](CC(C)C)C(=O)N[C@@H](CCCNC(=N)N)C(=O)N1CCC[C@H]1C(=O)NCC | -282 | 13 | -516 | 12 | 2240 | 28 | – | – | 70 | 1630 | – | – | – | – | – | – | – | – | – | –
4 | CCNC(=O)[C@@H]1CCCN1C(=O)[C@H](CCCNC(=N)N)NC(=O)[C@H](CC(C)C)NC(=O)[C@@H](C)NC(=O)[C@H](Cc1ccc(O)cc1)NC(=O)[C@H](CO)NC(=O)[C@H](CC(C)C)NC(=O)[C@@H](NC(=O)[C@@H]1CCC(=O)N1)C(C)C | – | – | – | – | 4320 | 63 | – | – | 272 | 1640 | 490 | 8 | – | – | – | – | – | – | – | –
5 | CCNC(=O)[C@@H]1CCCN1C(=O)[C@H](CCCNC(=N)N)NC(=O)[C@H](CC(C)C)NC(=O)[C@@H](C)NC(=O)[C@H](Cc1ccc(O)cc1)NC(=O)[C@H](CO)NC(=O)[C@H](CC(C)C)NC(=O)[C@@H](NC(=O)[C@@H]1CCC(=O)N1)[C@@H](C)CC | -227 | 61 | – | – | 3330 | -53 | – | – | 186 | 1760 | – | – | – | – | – | – | – | – | – | –
6 | CCNC(=O)[C@@H]1CCCN1C(=O)[C@H](CCCNC(=N)N)NC(=O)[C@H](CC(C)C)NC(=O)[C@@H](C)NC(=O)[C@H](Cc1ccc(O)cc1)NC(=O)[C@H](CO)NC(=O)[C@H](CC(C)C)NC(=O)[C@H](Cc1c[nH]c2ccccc12)NC(=O)[C@@H]1CCC(=O)N1 | 564 | 18 | – | – | – | – | – | – | – | – | – | – | Active | 3090 | -1 | 7370 | 73 | Active | 36 | 193
7 | CCC[C@H](NC(=O)[C@H](CC(C)C)NC(=O)[C@@H]1CCC(=O)N1)C(=O)N[C@@H](CO)C(=O)N[C@@H](Cc1ccc(O)cc1)C(=O)N[C@H](C)C(=O)N[C@@H](CC(C)C)C(=O)N[C@@H](CCCNC(=N)N)C(=O)N1CCC[C@H]1C(=O)NCC | – | – | – | – | 3900 | 45 | 213 | 5120 | 93 | 2000 | – | – | – | – | – | – | – | – | – | –
8 | CCNC(=O)[C@@H]1CCCN1C(=O)[C@H](CCCNC(=N)N)NC(=O)[C@H](CC(C)C)NC(=O)[C@@H](C)NC(=O)[C@H](Cc1ccc(O)cc1)NC(=O)[C@H](CO)NC(=O)[C@H](CC(C)C)NC(=O)[C@H](Cc1ccccc1)NC(=O)[C@@H]1CCC(=O)N1 | 1380 | 59 | – | – | 1560 | 47 | 130 | 3120 | 77 | 549 | – | – | – | – | – | – | – | – | – | –
9 | CCC[C@H](NC(=O)[C@H](Cc1ccccc1)NC(=O)[C@@H]1CCC(=O)N1)C(=O)N[C@@H](CO)C(=O)N[C@@H](Cc1ccc(O)cc1)C(=O)N[C@H](C)C(=O)N[C@@H](CC(C)C)C(=O)N[C@@H](CCCNC(=N)N)C(=O)N1CCC[C@H]1C(=O)NCC | -204 | -66 | – | – | – | – | – | – | – | – | – | – | – | 2700 | -883 | 3980 | 32 | – | -7 | 221
10 | CCNC(=O)[C@@H]1CCCN1C(=O)[C@H](CCCNC(=N)N)NC(=O)[C@H](CC(C)C)NC(=O)[C@@H](C)NC(=O)[C@H](Cc1ccc(O)cc1)NC(=O)[C@H](CO)NC(=O)[C@H](CC)NC(=O)[C@H](CC(C)C)NC(=O)[C@@H]1CCC(=O)N1 | 866 | 1 | 1780 | 45 | – | 150 | – | – | – | 3480 | – | – | – | – | – | – | – | – | – | –
